In the library only some 4.6% were active in any assay of this set; here they are far more common.
WT yeast gro inh – growth inhibition of WT yeast, mitochondrial fusion screen; mitochondrial fusion phenotypic screen, WT strain; inhibition, % at 10 µM; hit rate 2.1% among 190,000; in the data active = inhibition above about 58%; tested in S. cerevisiae
Hck-Nef inh – human Hck-Nef kinase inhibition | inhibition, % at 20 µM | hit rate 0.68% among 220,000 | Recombinant Hck-YEEI plus Nef, Z-Lyte FRET kinase assay;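 active = Hck-Nef kinase inhibition above about 50%, limit read from the data; inactive = inhibition below that limit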;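 note: 0% = DMSO with Hck plus Nef and 100% = Hck alone without Nef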
Biofilm kill mix – mixtures killing C. albicans biofilm. C. albicans biofilm persisters + clotrimazole, fluorescence viability; primary screen in compound mixtures of four per well. inhibition, % at 7.6 µM. hit rate 0.02% among 120,000;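 active = inhibition above 30.3% in the primary screen of four-compound pools, then above 30% when the compound was retested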;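 note: compounds exposed to preformed 24 h biofilms for 48 h; 0% = untreated biofilm control and 100% = clotrimazole plus chlorhexidine kill blank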
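Test system: C. albicans biofilms. Buffer or medium: RPMI/MOPS medium, pH 7.0. Timing: 48 h compound exposure at 37 °C. Technique: Alamar Blue fluorescence. Evaluation: percent inhibition of biofilm viability.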
RAM inhibit – yeast RAM network inhibition. S. cerevisiae dse1pr::URA3 reporter, 5-FOA growth OD615, 2 d; analog-sensitive cbk1-as2 kinase mutant strain. inhibition, % at 50 µM. hit rate 1.8% among 190,000. AID 868;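 active = inhibition above a set limit, 3 SD over mean compound inhibition, cut at about 8.4% in these data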;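 note: 0% = DMSO-only wells with no growth and 100% = 10 µM 1-NA-PP1 full growth; inhibition rescues growth on 5-FOA so higher OD means more RAM inhibition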
p47phox inh – inhibitors of human p47phox binding; P14598; p47phox/p22phox peptide binding, fluorescence polarization, 2 h; inhibition, % at 24.7 µM; hit rate 0.53% among 220,000; AID 1274;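 active = inhibition above about 30%, limit read from the data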;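 note: 0% = p47phox with labelled peptide and 100% = labelled peptide alone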
Target sequence (P14598 whole entry, looked up): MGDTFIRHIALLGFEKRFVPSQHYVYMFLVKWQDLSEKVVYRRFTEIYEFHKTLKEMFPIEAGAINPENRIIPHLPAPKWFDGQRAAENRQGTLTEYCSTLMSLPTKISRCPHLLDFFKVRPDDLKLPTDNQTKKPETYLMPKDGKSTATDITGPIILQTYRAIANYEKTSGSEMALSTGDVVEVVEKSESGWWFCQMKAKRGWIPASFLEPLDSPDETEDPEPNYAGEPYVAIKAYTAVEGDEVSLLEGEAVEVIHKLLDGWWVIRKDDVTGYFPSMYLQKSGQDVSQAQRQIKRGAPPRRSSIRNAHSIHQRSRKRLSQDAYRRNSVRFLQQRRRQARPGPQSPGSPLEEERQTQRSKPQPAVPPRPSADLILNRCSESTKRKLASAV
Arbovirus inh – antivirals against arbovirus infection | arbovirus infection cell-based antiviral screen | inhibition, % at 10 µM | hit rate 0.37% among 200,000 | AID 1251; in the data active = inhibition above about 30%
* = called active by the depositor; ? = inconclusive; nt = not tested or not shown; + = active, no number.

SMILES	WT yeast gro inh	Hck-Nef inh	Biofilm kill mix	RAM inhibit	p47phox inh	Arbovirus inh
CCCC(=O)NC(=S)Nc1nc(-c2ccc(OC)cc2)cs1	0.5	7.2	15.1	10.1*	-10.2	-9.0
CSc1nc2cc(Oc3cccc(Cl)c3Cl)c(Cl)cc2[nH]1	85.5*	nt	nt	nt	-17.6	-22.1
Clc1ccc(Nc2ncnc3ccc(Br)cc23)cc1	60.6*	1.6	nt	1.6	-26.7	19.3
O=C(NC(=S)Nc1ccc(Cl)cn1)C(c1ccccc1)c1ccccc1	72.5*	-1.6	nt	4.1	0.3	-13.5
COC(=O)c1nn(-c2ccccc2)c(Cl)c1/C=N/O	-4.4	19.1	17.2	1.0	-6.7	1.2
Cn1c(=S)c2[nH]c(SCCN3CCCC3)nc2n(C)c1=O	nt	-2.8	12.8	nt	44.5*	nt
CN1CCC(N(C)C(=O)CCc2nc3ccccc3n2-c2ccccc2)CC1	-20.4	20.7	14.8	3.5	-12.3	8.2
c1ccc(C(c2ccccc2)c2nc(-c3cccnc3)no2)cc1	85.6*	1.4	nt	1.0	-9.3	-2.4
O=C(COc1ccccc1)OCc1csc(Nc2ccccc2)n1	28.9	0.8	17.2	0.3	-15.6	-8.7
COc1ccc(C(=O)N/N=c2\oc3ccccc3cc2C(=O)NCc2ccccc2)cc1	11.0	3.2	-11.6	5.2	-19.1	-11.1
CCOC(=O)c1c(C)n(OC)c2ccc3c(no[n+]3[O-])c12	1.2	5.1	nt	4.3	-4.5	-3.8
COc1ccc(NC(=O)C2CCN(S(=O)(=O)c3ccc(Br)s3)CC2)cc1OC	-3.0	-4.2	11.9	10.5*	-13.5	-3.1
C=CCNC(=O)c1onc(CSc2ccccc2)c1C(=O)O	-5.3	-1.0	nt	0.3	-14.9	11.9
Nc1nc(-c2ccc(Cl)cc2)c(N=Nc2ccc(S(=O)(=O)N3CCOCC3)cc2)s1	48.9	-1.6	4.2	9.3*	-54.2	-33.5
Cc1cc(NC(=S)N(Cc2cccc(Br)c2)CC2CCC(C(=O)O)CC2)ccc1Cl (stereo not given)	71.0*	-5.6	9.2	3.8	-12.6	-9.5
C=CCC1(C#N)C(SC)=NC2=C(C(=O)CC(C)(C)C2)C1c1ccc(Br)cc1 (stereo not given)	73.8*	1.0	12.5	1.9	-0.9	13.6
N#C/C(=C(/O)CCl)c1nc(-c2ccccc2)cs1	nt	-11.0	13.2	nt	-20.4	nt
Cc1ccc2nc(-c3cccc(NS(C)(=O)=O)c3)cc(-c3ccccc3)c2c1	94.0*	1.9	12.3	0.5	-11.2	-31.6
Cc1ccc(NC(=S)Nc2ccccn2)cc1C	nt	-2.3	9.6	nt	-16.2	nt
Nc1nc(-c2ccccc2)c(N=Nc2ccccc2Cl)s1	16.2	7.3	-3.6	9.2*	-6.7	4.2
COc1ccc(Oc2c(-c3ccc(O)cc3O)n[nH]c2C)cc1	-10.5	6.2	nt	-1.0	-15.1	-11.0
COc1ccc(OC)c(N=C(N)N=C(N)N)c1	-0.4	-4.8	13.8	0.0	-10.9	2.6
COc1cc(C(=O)NCCc2ccc(S(=O)(=O)N3CCCC3)cc2)cc(OC)c1OC	-15.9	19.4	21.2	2.6	-6.0	2.9
COc1ccc(S(=O)(=O)N/N=C(/C)c2cccc(NC(=O)c3ccccc3Cl)c2)cc1	0.7	-0.7	nt	0.1	0.5	37.0*
C=C(C)C(=O)N1CC2(CC(c3cccc(NC(=O)CCCCC)c3)=NO2)C[C@H]1C(N)=O (stereo not given in full)	nt	31.3	14.6	nt	-12.9	nt
SMILES	WT yeast gro inh	Hck-Nef inh	Biofilm kill mix	RAM inhibit	p47phox inh	Arbovirus inh
COc1ccc(-c2nnc3sc(CCN4C(=O)c5ccccc5C4=O)nn23)cc1	3.0	-2.3	nt	9.4*	-0.2	1.6
Clc1ccc(/C=C/c2nc3ccccc3[nH]2)cc1	17.1	3.2	nt	-0.8	-1.9	-25.3
CCOC(=O)C1=C(O)/C(=C/c2cc(OC)c(OC)c(OC)c2)SC1=Nc1ccc(OC)cc1	-22.5	-0.7	nt	2.4	5.7	12.7
O=c1[nH]c(=O)n(Cc2ccco2)c2c1C(C(F)(F)F)(C(F)(F)F)N=C(Cc1ccccc1)N2	62.3*	2.4	nt	2.9	-9.3	-5.4
C/C(CCc1ccccc1)=N\NC(=O)CC(=O)NCCc1ccccc1	-1.7	-11.2	5.6	0.4	0.0	-0.6
O=C(/C=C/c1cc[n+](CC(=O)c2ccc3cccc4c3c2CC4)cc1)c1ccc2cccc3c2c1CC3	nt	68.6*	?	nt	29.1	nt
O=C(c1ccccc1)c1sc(N2CCOCC2)nc1-c1ccccc1	0.2	11.0	6.1	0.0	-1.4	-8.9
CCOc1ccc(C(c2c(NC(=O)c3ccccc3)sc(C)c2C)N2CCN(CCO)CC2)cc1 (stereo not given)	67.7*	0.2	7.4	5.2	-15.7	-31.7
CN(C)C=NC(=O)c1ccc(N2CCN(c3ncc(C(F)(F)F)cc3Cl)CC2)cc1	1.5	2.0	nt	9.0*	-0.5	-5.2
O=C(Nc1ccc(C(F)(F)F)cc1)c1cc(S(=O)(=O)NCC2COc3ccccc3O2)ccc1F (stereo not given)	82.3*	2.5	14.1	8.4*	-4.1	-27.2
Cc1ccc(-c2nnc(Nc3ccc4c(c3)OCO4)c3ccccc23)cc1S(=O)(=O)NC(C)C	-3.2	3.2	8.6	-0.4	-8.9	-21.6
N#C/C(=C\c1ccc(O)c([N+](=O)[O-])c1)c1nc2ccccc2s1	56.0	43.2	28.7	3.7	-59.6	46.1*
C/C(=N\NC(=S)NC1CCCCC1)c1cccs1	71.0*	5.0	9.2	3.2	-3.8	4.0
Cc1c2c(nc3nnnn13)CCCC2	-5.4	-14.9	2.6	0.7	3.9	2.2
CCN(CC)C(=O)C(=O)c1cccn1-c1c(Cl)cccc1C#N	-3.8	24.2	11.2	0.5	-0.2	11.7
OC(CNCC1(N2CCCCC2)CCCCC1)COc1ccc(Cl)cc1Cl (stereo not given)	21.6	21.6	2.5	2.1	-6.3	30.2*
O=C1CN2C(=Nc3ccc(Cl)cc3C2c2ccccc2)CN1 (stereo not given)	-7.8	-2.7	nt	-0.2	1.7	16.3
Cc1cc(C)nc(SCCC(=O)Nc2ccccc2Cl)n1	-6.0	15.5	4.7	-0.4	-2.2	-9.8
CSCCC(NC(N)=O)C(=O)Nc1ccc2ccccc2c1 (stereo not given)	-13.7	22.5	13.2	2.0	-11.7	-7.5
Cc1ccc(S(=O)(=O)c2c(C)nn(C(C)(C)C)c2OC(=O)C2CCCC2)cc1	71.7*	1.7	nt	7.4	0.3	-5.2
Cc1ccc(NC(=O)CSc2nnc(-c3cnccn3)n2Cc2ccco2)cc1	2.6	3.6	nt	3.5	3.1	-7.5
O=C(NCCc1ccccc1)c1cc2sccc2n1Cc1ccccc1	6.8	-1.0	nt	4.4	-8.3	-15.1
Cc1ccc(NC(=S)Nc2ccccn2)c(C)c1	nt	-11.0	5.3	nt	-29.8	nt
Cc1cccc2nc(-c3ccccc3)nc(N3CCC(O)(c4ccc(Cl)cc4)CC3)c12	68.1*	-4.1	15.1	-0.7	-17.1	-6.6
CCCN1Cc2cccc(C(=O)N3CCN(c4cc(Cl)ccc4C)CC3)c2C1=O	25.8	7.8	nt	-0.1	0.2	47.2*
COC(=O)C1=C(C)N=c2s/c(=C/c3cccs3)c(=O)n2C1c1cccs1 (stereo not given)	45.9	-0.2	nt	9.2*	-16.8	-10.6

Screens as filed in PubChem BioAssay.
